tested on: OVCAR-5; assay: Growth inhibition of human OVCAR5 cells at 10 uM after 48 hrs by coulter counter analysis; assay type: functional; details: OVCAR-5, 48 h, read-out: GI
Procedure, shortened: (§1)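 Single-dose NCI 60-line panel screen of test compounds. Cells grown in RPMI 1640 with 10% FBS. Compounds dissolved in DMSO, then diluted in phosphate buffer saline (final DMSO below 1%). Wells run in duplicate at 6 × 10⁴ cells/ml. Controls held PBS and DMSO at matching dilutions. Incubation 48 h at 37 °C under humidified 5% CO2. Cells diluted tenfold in saline and counted by Coulter counter. Percent growth inhibition taken from mean-graph of treated-cell growth.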

| SMILES | inhibition of growth at 10 µM |
| --- | --- |
| Cc1cnc(NC(=O)CCN2CCN(c3ccccc3)CC2)s1 | < 10% |

tested on: MCF7; assay: Growth inhibition of human MCF7 cells at 10 uM after 48 hrs by coulter counter analysis; assay type: functional; details: MCF7, 48 h, read-out: GI; procedure, shortened: as §1

| SMILES | inhibition of growth at 10 µM |
| --- | --- |
| Cc1cnc(NC(=O)CCN2CCN(c3ccccc3)CC2)s1 | < 10% |

tested on: SR; assay: Growth inhibition of human SR cells at 10 uM after 48 hrs by coulter counter analysis; assay type: functional; details: read-out: GI
Procedure, shortened: (§2)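 Single-dose screen in the NCI 60 cell line panel. Cells grown in RPMI 1640 with 10% FBS. Compounds dissolved in DMSO and diluted in phosphate buffered saline, final DMSO under 1%. Duplicate wells seeded from culture at 6 × 10⁴ cells/ml. Incubated 48 h at 37 °C, humidified, 5% CO2. Cells diluted tenfold in saline and Coulter-counted. Percent growth inhibition computed against PBS/DMSO controls.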

| SMILES | inhibition of growth at 10 µM |
| --- | --- |
| Cc1cnc(NC(=O)CCN2CCN(c3ccccc3)CC2)s1 | 14.3% |

tested on: UACC-62; assay: Growth inhibition of human UACC62 cells at 10 uM after 48 hrs by coulter counter analysis; assay type: functional; details: UACC-62, 48 h, read-out: GI; procedure, shortened: as §2

| SMILES | inhibition of growth at 10 µM |
| --- | --- |
| Cc1cnc(NC(=O)CCN2CCN(c3ccccc3)CC2)s1 | < 10% |

tested on: SF-295; assay: Growth inhibition of human SF295 cells at 10 uM after 48 hrs by coulter counter analysis; assay type: functional; details: SF-295, 48 h, read-out: GI; procedure, shortened: as §1

| SMILES | inhibition of growth at 10 µM |
| --- | --- |
| Cc1cnc(NC(=O)CCN2CCN(c3ccccc3)CC2)s1 | < 10% |

tested on: HOP-92; assay: Growth inhibition of human HOP92 cells at 10 uM after 48 hrs by coulter counter analysis; assay type: functional; details: HOP-92, 48 h, read-out: GI; procedure, shortened: as §1

| SMILES | inhibition of growth at 10 µM |
| --- | --- |
| Cc1cnc(NC(=O)CCN2CCN(c3ccccc3)CC2)s1 | < 10% |

tested on: M14; assay: Growth inhibition of human M14 cells at 10 uM after 48 hrs by coulter counter analysis; assay type: functional; details: M14, 48 h, read-out: GI; procedure, shortened: as §1

| SMILES | inhibition of growth at 10 µM |
| --- | --- |
| Cc1cnc(NC(=O)CCN2CCN(c3ccccc3)CC2)s1 | < 10% |

tested on: T47D; assay: Growth inhibition of human T47D cells at 10 uM after 48 hrs by coulter counter analysis; assay type: functional; details: read-out: GI; procedure, shortened: as §2

| SMILES | inhibition of growth at 10 µM |
| --- | --- |
| Cc1cnc(NC(=O)CCN2CCN(c3ccccc3)CC2)s1 | < 10% |

tested on: NCI-H322M; assay: Growth inhibition of human NCI-H322M cells at 10 uM after 48 hrs by coulter counter analysis; assay type: functional; details: read-out: GI; procedure, shortened: as §1

| SMILES | inhibition of growth at 10 µM |
| --- | --- |
| Cc1cnc(NC(=O)CCN2CCN(c3ccccc3)CC2)s1 | < 10% |

tested on: BT-549; assay: Growth inhibition of human BT549 cells at 10 uM after 48 hrs by coulter counter analysis; assay type: functional; details: BT-549, 48 h, read-out: GI; procedure, shortened: as §1

| SMILES | inhibition of growth at 10 µM |
| --- | --- |
| Cc1cnc(NC(=O)CCN2CCN(c3ccccc3)CC2)s1 | < 10% |

tested on: NCI-H522; assay: Growth inhibition of human NCI-H522 cells at 10 uM after 48 hrs by coulter counter analysis; assay type: functional; details: NCI-H522, 48 h, read-out: GI; procedure, shortened: as §1

| SMILES | inhibition of growth at 10 µM |
| --- | --- |
| Cc1cnc(NC(=O)CCN2CCN(c3ccccc3)CC2)s1 | < 10% |

tested on: NCI-H226; assay: Growth inhibition of human NCI-H226 cells at 10 uM after 48 hrs by coulter counter analysis; assay type: functional; details: NCI-H226, 48 h, read-out: GI; procedure, shortened: as §1

| SMILES | inhibition of growth at 10 µM |
| --- | --- |
| Cc1cnc(NC(=O)CCN2CCN(c3ccccc3)CC2)s1 | < 10% |

tested on: UO-31; assay: Growth inhibition of human UO31 cells at 10 uM after 48 hrs by coulter counter analysis; assay type: functional; details: UO-31, 48 h, read-out: GI; procedure, shortened: as §2

| SMILES | inhibition of growth at 10 µM |
| --- | --- |
| Cc1cnc(NC(=O)CCN2CCN(c3ccccc3)CC2)s1 | 12.8% |

tested on: MDA-MB-468; assay: Growth inhibition of human MDA-MB-468 cells at 10 uM after 48 hrs by coulter counter analysis; assay type: functional; details: MDA-MB-468, 48 h, read-out: GI; procedure, shortened: as §1

| SMILES | inhibition of growth at 10 µM |
| --- | --- |
| Cc1cnc(NC(=O)CCN2CCN(c3ccccc3)CC2)s1 | < 10% |

tested on: OVCAR-4; assay: Growth inhibition of human OVCAR4 cells at 10 uM after 48 hrs by coulter counter analysis; assay type: functional; details: OVCAR-4, 48 h, read-out: GI; procedure, shortened: as §1

| SMILES | inhibition of growth at 10 µM |
| --- | --- |
| Cc1cnc(NC(=O)CCN2CCN(c3ccccc3)CC2)s1 | < 10% |

tested on: SN12C; assay: Growth inhibition of human SN12C cells at 10 uM after 48 hrs by coulter counter analysis; assay type: functional; details: read-out: GI; procedure, shortened: as §1

| SMILES | inhibition of growth at 10 µM |
| --- | --- |
| Cc1cnc(NC(=O)CCN2CCN(c3ccccc3)CC2)s1 | < 10% |

tested on: MDA-MB-231; assay: Growth inhibition of human MDA-MB-231 cells at 10 uM after 48 hrs by coulter counter analysis; assay type: functional; details: MDA-MB-231, 48 h, read-out: GI; procedure, shortened: as §1

| SMILES | inhibition of growth at 10 µM |
| --- | --- |
| Cc1cnc(NC(=O)CCN2CCN(c3ccccc3)CC2)s1 | < 10% |

tested on: OVCAR-8; assay: Growth inhibition of human OVCAR8 cells at 10 uM after 48 hrs by coulter counter analysis; assay type: functional; details: OVCAR-8, 48 h, read-out: GI; procedure, shortened: as §1

| SMILES | inhibition of growth at 10 µM |
| --- | --- |
| Cc1cnc(NC(=O)CCN2CCN(c3ccccc3)CC2)s1 | < 10% |

tested on: OVCAR-3; assay: Growth inhibition of human OVCAR3 cells at 10 uM after 48 hrs by coulter counter analysis; assay type: functional; details: OVCAR-3, 48 h, read-out: GI; procedure, shortened: as §1

| SMILES | inhibition of growth at 10 µM |
| --- | --- |
| Cc1cnc(NC(=O)CCN2CCN(c3ccccc3)CC2)s1 | < 10% |

tested on: not listed separately; assay: Growth inhibition of human NCI-ADR-RES cells at 10 uM after 48 hrs by coulter counter analysis; assay type: functional; details: read-out: GI; procedure, shortened: as §1

| SMILES | inhibition of growth at 10 µM |
| --- | --- |
| Cc1cnc(NC(=O)CCN2CCN(c3ccccc3)CC2)s1 | < 10% |

tested on: Malme-3M; assay: Growth inhibition of human MALME-3M cells at 10 uM after 48 hrs by coulter counter analysis; assay type: functional; details: read-out: GI; procedure, shortened: as §1

| SMILES | inhibition of growth at 10 µM |
| --- | --- |
| Cc1cnc(NC(=O)CCN2CCN(c3ccccc3)CC2)s1 | < 10% |

tested on: COLO 205; assay: Growth inhibition of human COLO205 cells at 10 uM after 48 hrs by coulter counter analysis; assay type: functional; details: COLO 205, 48 h, read-out: GI; procedure, shortened: as §1

| SMILES | inhibition of growth at 10 µM |
| --- | --- |
| Cc1cnc(NC(=O)CCN2CCN(c3ccccc3)CC2)s1 | < 10% |

tested on: IGROV-1; assay: Growth inhibition of human IGROV1 cells at 10 uM after 48 hrs by coulter counter analysis; assay type: functional; details: IGROV-1, 48 h, read-out: GI; procedure, shortened: as §1

| SMILES | inhibition of growth at 10 µM |
| --- | --- |
| Cc1cnc(NC(=O)CCN2CCN(c3ccccc3)CC2)s1 | < 10% |

tested on: KM12; assay: Growth inhibition of human KM12 cells at 10 uM after 48 hrs by coulter counter analysis; assay type: functional; details: KM12, 48 h, read-out: GI; procedure, shortened: as §1

| SMILES | inhibition of growth at 10 µM |
| --- | --- |
| Cc1cnc(NC(=O)CCN2CCN(c3ccccc3)CC2)s1 | < 10% |

tested on: LOX IMVI; assay: Growth inhibition of human LOXIMVI cells at 10 uM after 48 hrs by coulter counter analysis; assay type: functional; details: read-out: GI; procedure, shortened: as §1

| SMILES | inhibition of growth at 10 µM |
| --- | --- |
| Cc1cnc(NC(=O)CCN2CCN(c3ccccc3)CC2)s1 | < 10% |

tested on: RPMI-8226; assay: Growth inhibition of human RPMI8226 cells at 10 uM after 48 hrs by coulter counter analysis; assay type: functional; details: RPMI-8226, 48 h, read-out: GI; procedure, shortened: as §1

| SMILES | inhibition of growth at 10 µM |
| --- | --- |
| Cc1cnc(NC(=O)CCN2CCN(c3ccccc3)CC2)s1 | < 10% |

tested on: SK-MEL-5; assay: Growth inhibition of human SK-MEL-5 cells at 10 uM after 48 hrs by coulter counter analysis; assay type: functional; details: SK-MEL-5, 48 h, read-out: GI; procedure, shortened: as §1

| SMILES | inhibition of growth at 10 µM |
| --- | --- |
| Cc1cnc(NC(=O)CCN2CCN(c3ccccc3)CC2)s1 | < 10% |

tested on: MDA-MB-435; assay: Growth inhibition of human MDA-MB-435 cells at 10 uM after 48 hrs by coulter counter analysis; assay type: functional; details: MDA-MB-435, 48 h, read-out: GI; procedure, shortened: as §1

| SMILES | inhibition of growth at 10 µM |
| --- | --- |
| Cc1cnc(NC(=O)CCN2CCN(c3ccccc3)CC2)s1 | < 10% |

tested on: SK-MEL-2; assay: Growth inhibition of human SK-MEL-2 cells at 10 uM after 48 hrs by coulter counter analysis; assay type: functional; details: SK-MEL-2, 48 h, read-out: GI; procedure, shortened: as §1

| SMILES | inhibition of growth at 10 µM |
| --- | --- |
| Cc1cnc(NC(=O)CCN2CCN(c3ccccc3)CC2)s1 | < 10% |

tested on: ACHN; assay: Growth inhibition of human ACHN cells at 10 uM after 48 hrs by coulter counter analysis; assay type: functional; details: read-out: GI; procedure, shortened: as §1

| SMILES | inhibition of growth at 10 µM |
| --- | --- |
| Cc1cnc(NC(=O)CCN2CCN(c3ccccc3)CC2)s1 | < 10% |

tested on: SF-268; assay: Growth inhibition of human SF268 cells at 10 uM after 48 hrs by coulter counter analysis; assay type: functional; details: SF-268, 48 h, read-out: GI; procedure, shortened: as §1

| SMILES | inhibition of growth at 10 µM |
| --- | --- |
| Cc1cnc(NC(=O)CCN2CCN(c3ccccc3)CC2)s1 | < 10% |

tested on: SF-539; assay: Growth inhibition of human SF539 cells at 10 uM after 48 hrs by coulter counter analysis; assay type: functional; details: SF-539, 48 h, read-out: GI; procedure, shortened: as §1

| SMILES | inhibition of growth at 10 µM |
| --- | --- |
| Cc1cnc(NC(=O)CCN2CCN(c3ccccc3)CC2)s1 | < 10% |

tested on: HCT-15; assay: Growth inhibition of human HCT15 cells at 10 uM after 48 hrs by coulter counter analysis; assay type: functional; details: HCT-15, 48 h, read-out: GI; procedure, shortened: as §1

| SMILES | inhibition of growth at 10 µM |
| --- | --- |
| Cc1cnc(NC(=O)CCN2CCN(c3ccccc3)CC2)s1 | < 10% |

tested on: HCC 2998; assay: Growth inhibition of human HCC2998 cells at 10 uM after 48 hrs by coulter counter analysis; assay type: functional; details: HCC 2998, 48 h, read-out: GI; procedure, shortened: as §1

| SMILES | inhibition of growth at 10 µM |
| --- | --- |
| Cc1cnc(NC(=O)CCN2CCN(c3ccccc3)CC2)s1 | < 10% |

tested on: not listed separately; assay: Growth inhibition of human Hs 578T cells at 10 uM after 48 hrs by coulter counter analysis; assay type: functional; details: read-out: GI; procedure, shortened: as §1

| SMILES | inhibition of growth at 10 µM |
| --- | --- |
| Cc1cnc(NC(=O)CCN2CCN(c3ccccc3)CC2)s1 | < 10% |

tested on: SW-620; assay: Growth inhibition of human SW620 cells at 10 uM after 48 hrs by coulter counter analysis; assay type: functional; details: SW-620, 48 h, read-out: GI; procedure, shortened: as §2

| SMILES | inhibition of growth at 10 µM |
| --- | --- |
| Cc1cnc(NC(=O)CCN2CCN(c3ccccc3)CC2)s1 | < 10% |
